# In ChEMBL document CHEMBL4673403, “Development of a Hematopoietic Prostaglandin D Synthase-Degradation Inducer” (ACS Med Chem Lett, 2021):
# Activity calls are given as the source filed them. No cut-off for these calls is given here.
# How the values were obtained:
# [1] = molecular target: T1, Hematopoietic prostaglandin D synthase (Homo sapiens, UniProt O60760); assay: Inhibition of HPGDS in human KU812 cells assessed as reduction in PGD2 level at 10 to 100 nM incubated for 24 hrs followed by A23187 treatment and measured after 30 mins and subsequent compound washout then further incubated for 6 hrs in compound-free medium by ELISA; assay type: cell-based; settings: KU812 cell line, dose 10-100 nM, time 1470.0 min
# In short: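 KU812 cells exposed to compounds 24 h, washed four times, kept 6 h compound-free, then stimulated with 5 μM A23187 for 30 min; medium PGD2 measured. Means ± SD, n = 3; two-tailed t test.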
# [2] = Solubility of the compound; assay type: physicochemical
# [3] = molecular target: T1, Hematopoietic prostaglandin D synthase; assay: Inhibition of HPGDS in human KU812 cells assessed as reduction in PGD2 level at 10 to 100 nM incubated for 24 hrs followed by A23187 treatment and measured after 30 mins by ELISA; assay type: cell-based; settings: KU812 cell line, dose 10-100 nM, time 1470.0 min
# In short: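 After 24 h compound exposure, KU812 cells stimulated with 5 μM A23187 for 30 min with compound still present; PGD2 measured in medium. Means ± SD, n = 3; two-tailed t test.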
# [4] = molecular target: T2, Protein cereblon/Hematopoietic prostaglandin D synthase (Homo sapiens) (UniProt O60760+Q96SW2); assay: Protac activity at CRBN/HPGDS in human KU812 cells assessed as induction of HPGDS degradation at 10 to 100 nM incubated for 24 hrs followed by compound washout and further incubated for 6 hrs in compound-free medium by Western blot analysis; assay type: cell-based; settings: KU812 cell line, dose 10-100 nM
# In short: (§1)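 KU812 cells incubated with compounds 24 h, washed four times, then held 6 h in compound-free medium. Western blot H-PGDS/β-actin normalized to vehicle as 100; means ± SD, n = 3; two-tailed t test.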
# [5] = molecular target: T1, Hematopoietic prostaglandin D synthase; assay: Inhibition of recombinant human HPGDS expressed in Escherichia coli BL21 (DE3) measured after 3 mins by spectrophotometric analysis
# [6] = molecular target: T1, Hematopoietic prostaglandin D synthase; assay: Binding affinity to recombinant human HPGDS expressed in Escherichia coli BL21 (DE3) measured after 1 hr by fluorescence polarization assay
# In short: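 Competitive binding to H-PGDS read by fluorescence polarization with a fluorescence probe.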
# [7] = molecular target: T2, Protein cereblon/Hematopoietic prostaglandin D synthase (Homo sapiens); assay: Protac activity at CRBN/HPGDS in human KU812 cells assessed as induction of HPGDS degradation at 100 nM measured after 6 hrs in presence of ubiquitin-activating enzyme inhibitor MLN7243 by Western blot analysis; assay type: cell-based; settings: KU812 cell line
# In short: (§2)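 KU812 cells given 100 nM degrader with or without 10 μM MG132 or 10 μM MLN7243 for 6 h. Western blot H-PGDS/β-actin normalized to vehicle as 100; means ± SD, n = 3.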
# [8] = molecular target: T2, Protein cereblon/Hematopoietic prostaglandin D synthase (Homo sapiens); assay: Protac activity at CRBN/HPGDS in human KU812 cells assessed as induction of HPGDS degradation at 100 nM measured after 6 hrs in presence of proteasome inhibitor MG132 by Western blot analysis; assay type: cell-based; settings: KU812 cell line; in short: as §2
# [9] = molecular target: T2, Protein cereblon/Hematopoietic prostaglandin D synthase (Homo sapiens); assay: Competitive binding affinity to HPGDS in human KU812 cells assessed as induction of CRBN-mediated degradation of HPGDS at 100 nM after 6 hrs in presence of excess pomalidomide by Western blot analysis; assay type: cell-based; settings: KU812 cell line
# In short: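 KU812 cells given 100 nM degrader and/or 10 μM pomalidomide for 6 h. Western blot H-PGDS/β-actin normalized to vehicle as 100; means ± SD, n = 3.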
# [10] = molecular target: T2, Protein cereblon/Hematopoietic prostaglandin D synthase (Homo sapiens); assay: Protac activity at CRBN/HPGDS in human KU812 cells assessed as induction of HPGDS degradation at 1 uM measured after 6 hrs by Western blot analysis; assay type: cell-based; settings: KU812 cell line
# In short: (§3)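 KU812 cells incubated 6 h with 1 μM degrader or with the ligand mixture (TFC-007 plus pomalidomide, 1 μM each). Western blot H-PGDS/β-actin normalized to vehicle as 100; means ± SD, n = 3; two-tailed t test.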
# [11] = system: KU812; assay: Effect on HPGDS mRNA expression in human KU812 cells up to 1000 nM measured after 6 hrs by SYBR green based qRT-PCR analysis; assay type: functional, cell-based; settings: dose nM <=1000, time 6.0 hrs
# In short: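 KU812 cells treated with the indicated concentrations for 6 h. H-PGDS mRNA expressed relative to vehicle, set to 1; means ± SD, n = 3; two-tailed Student's t test versus vehicle.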
# [12] = molecular target: Protein cereblon/G2/mitotic-specific cyclin-B1 (Homo sapiens) (UniProt P14635+Q96SW2); assay: Protac activity at CRBN/Cyclin B1 in human KU812 cells assessed as decrease in cyclin B1 protein level by measuring protein turnover at 100 nM measured within 6 hrs in presence of protein synthesis inhibitor cycloheximide by Western blot analysis; assay type: cell-based; settings: KU812 cell line
# In short: (§4)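 KU812 cells given 10 μg/mL cycloheximide with or without 100 nM degrader for the indicated periods. H-PGDS/β-actin and cyclin B1/β-actin ratios by Western blot, normalized to time 0 control as 100; means ± SD, n = 3.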
# [13] = molecular target: T2, Protein cereblon/Hematopoietic prostaglandin D synthase (Homo sapiens); assay: Protac activity at CRBN/HPGDS in human KU812 cells assessed as decrease in HPGDS protein level by measuring protein turnover at 100 nM measured within 6 hrs in presence of protein synthesis inhibitor cycloheximide by Western blot analysis; assay type: cell-based; settings: KU812 cell line; in short: as §4
# [14] = molecular target: T2, Protein cereblon/Hematopoietic prostaglandin D synthase (Homo sapiens); assay: Protac activity at CRBN/HPGDS in human MEG01s cells assessed as reduction in HPGDS protein level up to 1000 nM measured after 6 hrs by Western blot analysis; assay type: cell-based; settings: dose nM <=1000, time 6.0 hrs
# [15] = molecular target: T2, Protein cereblon/Hematopoietic prostaglandin D synthase (Homo sapiens); assay: Protac activity at CRBN/HPGDS in human KU812 cells assessed as reduction in HPGDS protein level at >=10 nM measured after 3 hrs by Western blot analysis; assay type: cell-based; settings: KU812 cell line, dose nM >=10, time 3.0 hrs
# In short: (§5)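 KU812 cells exposed to graded concentrations for 3, 6 or 24 h. Western blot; H-PGDS/β-actin ratio normalized to vehicle control as 100; means ± SD, n = 3.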
# [16] = molecular target: T2, Protein cereblon/Hematopoietic prostaglandin D synthase (Homo sapiens); assay: Protac activity at CRBN/HPGDS in human KU812 cells assessed as reduction in HPGDS protein level at 100 to 1000 nM measured after 3 hrs by Western blot analysis; assay type: cell-based; settings: KU812 cell line, dose 100-1000 nM; in short: as §5
# [17] = molecular target: T2, Protein cereblon/Hematopoietic prostaglandin D synthase (Homo sapiens); assay: Protac activity at CRBN/HPGDS in human KU812 cells assessed as reduction in HPGDS protein level at >=10 nM measured after 6 to 24 hrs by Western blot analysis; assay type: cell-based; settings: KU812 cell line, dose nM >=10, time 6-24 hrs; in short: as §5
# [18] = Protac activity at CRBN/AKR1B1 in human KU812 cells assessed as reduction in AKR1B1 protein level up to 1000 nM measured after 24 hrs by Western blot analysis; settings: KU812 cell line, dose nM <=1000, time 24.0 hrs
# [19] = system: Protein cereblon/Prostaglandin E synthase (Homo sapiens); assay: Protac activity at CRBN/MPGES-1 in human KU812 cells assessed as reduction in MPGES-1 protein level up to 1000 nM measured after 24 hrs by Western blot analysis; settings: KU812 cell line, dose nM <=1000, time 24.0 hrs
# [20] = molecular target: Baculoviral IAP repeat-containing protein 2/Hematopoietic prostaglandin D synthase (Homo sapiens) (UniProt Q13490+O60760); assay: SNIPER activity at IAP1/HPGDS in human KU812 cells assessed as reduction in HPGDS protein level up to 1000 nM measured after 6 hrs by Western blot analysis; assay type: cell-based; settings: KU812 cell line, dose nM <=1000, time 6.0 hrs
# [21] = molecular target: T1, Hematopoietic prostaglandin D synthase; assay: Induction of HPGDS degradation in human KU812 cells at 1 uM measured after 6 hrs in presence of TFC-007 by Western blot analysis; assay type: cell-based; settings: KU812 cell line; in short: as §3
# [22] = molecular target: T2, Protein cereblon/Hematopoietic prostaglandin D synthase (Homo sapiens); assay: Induction of CRBN-mediated HPGDS degradation in human KU812 cells at 10 to 100 nM incubated for 24 hrs followed by compound washout and further incubated for 6 hrs in compound-free medium by Western blot analysis; assay type: cell-based; settings: KU812 cell line, dose 10-100 nM; in short: as §1
# [23] = molecular target: T1, Hematopoietic prostaglandin D synthase; assay: Induction of HPGDS degradation in human KU812 cells at 1 uM measured after 6 hrs in presence of pomalidomide by Western blot analysis; assay type: cell-based; settings: KU812 cell line; in short: as §3
# [24] = molecular target: T1, Hematopoietic prostaglandin D synthase; assay: Inhibition of recombinant human HPGDS using [14C]-PGH2 as substrate preincubated for 1 min in presence of MgCl2 followed by substrate addition and measured after 45 mins by radioactive imaging analysis
# [25] = molecular target: T1, Hematopoietic prostaglandin D synthase; assay: Inhibition of recombinant human HPGDS
compound,measurement,setting,value
O=C1CCC(N2C(=O)c3cccc(NCCOCCOCCOCCOCCOCCC(=O)N4CCN(C(=O)C5CCN(c6ccc(NC(=O)c7cnc(Oc8ccccc8)nc7)cc6)CC5)CC4)c3C2=O)C(=O)N1 (stereo not given),inhibition,[1],Active
same,solubility,[2],Soluble
same,inhibition,[3],Active
same,Activity,[4],Active
same,IC50,[5],0.266 µM
same,IC50,[6],0.32 µM
same,Activity,[7],inactive
same,Activity,[8],inactive
same,Activity,[9],inactive
same,Activity,[10],Active
same,Activity,[11],inactive
same,Activity,[12],inactive
same,Activity,[13],Active
same,Activity,[14],Active
same,Activity,[15],Active
same,Activity,[16],Active
same,Activity,[17],Active
same,Activity,[18],inactive
same,Activity,[19],inactive
CN1C(=O)CCC(N2C(=O)c3cccc(NCCOCCOCCOCCOCCOCCC(=O)N4CCN(C(=O)C5CCN(c6ccc(NC(=O)c7cnc(Oc8ccccc8)nc7)cc6)CC5)CC4)c3C2=O)C1=O (stereo not given),inhibition,[1],inactive
same,solubility,[2],Soluble
same,inhibition,[3],Active
same,Activity,[4],inactive
same,IC50,[5],0.32 µM
same,IC50,[6],0.32 µM
CN[C@@H](C)C(=O)N[C@H](C(=O)N1CCC[C@H]1c1nc(C(=O)c2cccc(OCCOCCOCC(=O)N3CCN(C(=O)C4CCN(c5ccc(NC(=O)c6cnc(Oc7ccccc7)nc6)cc5)CC4)CC3)c2)cs1)C1CCCCC1,Activity,[20],inactive
Nc1cccc2c1C(=O)N(C1CCC(=O)NC1=O)C2=O (stereo not given),Activity,[21],inactive
O=C(Nc1ccc(N2CCC(C(=O)N3CCOCC3)CC2)cc1)c1cnc(Oc2ccccc2)nc1,inhibition,[1],inactive
same,inhibition,[3],Active
same,Activity,[22],inactive
same,IC50,[5],0.071 µM
same,IC50,[6],0.32 µM
same,Activity,[23],inactive
same,IC50,[24],0.071 µM
CON(C)C(=O)c1[nH]c(C)c(-c2nc3cc(C(=O)c4ccccc4)ccc3[nH]2)c1C,IC50,[25],0.023 µM
